# SR-BI uptake up: SR-BI HDL lipid transfer activation; activation, % at 12.5 µM; hit rate 0.096% among 320,000; AID 504775; CHO ldlA[mSR-BI] cells, DiI-HDL uptake fluorescence, 3 h; 100 = double the neutral-control signal;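 active = mean replicate activation of at least 60% and every replicate at or above 60%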;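 also: 0% = median plate neutral-control signal and 100% = twice that signal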
#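 System: CHO ldlA[mSR-BI] cells / Medium: HEPES-buffered (25 mM, pH 7.4) F12 plus 0.5% BSA / Probe or stimulus: labelled HDL, 10 µg/mL / Doses: single compound concentration, delivered by pin transfer / Schedule: 3 h, 37 °C / Measured by: DiI fluorescence, bottom read / Measure: cell-associated DiI fluorescence as measure of HDL uptake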
# ABCB6 inh MLPCN: human ABCB6 transporter inhibition; K562-ABCB6 porphyrin accumulation, flow cytometry, 1 h; hits give low values; hit rate 0.19% among 360,000; fluorescence ratio to DMSO, % at 10 µM; Q9NP58; AID 602162;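 active = fluorescence ratio to DMSO below 75%, the collection mean minus 3 SD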;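 also: signal is porphyrin accumulated inside mitochondria; 100% equals median channel fluorescence of DMSO control wells; lower ratio means ABCB6 inhibition with less porphyrin fluorescence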
# HIF act: HIF pathway transcriptional activation; activation, % at 7.5 µM (by protocol); hit rate 0.32% among 300,000; U2OS HRE-luciferase reporter, luminescence; normalized: DMSO 0%, desferrioxamine 100%;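 active = mean activation of at least 10% of the iron chelator positive control signal, with at least half of replicates also reaching 10%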
# SR-BI HDL uptake: inhibitors of mouse SR-BI mediated HDL lipid uptake; inhibition, % at 12.5 µM; ldlA[mSR-BI] CHO cells, DiI-HDL uptake fluorescence, 3 h; hit rate 0.96% among 320,000; AID 488896; Q61009;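 active = mean replicate inhibition of at least 70% and a set share of replicates each scoring 70 or more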;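 also: 0% = median of neutral control wells and 100% = median of positive control wells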
# AHR act: activates the human aryl hydrocarbon receptor; P35869; AHR-responsive luciferase reporter cells, luminescence; activation, % at 5 µM; hit rate 2.5% among 320,000; in the data active = activation above about 47%;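 also: 0% = vehicle wells and 100% = reference agonist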
# Target sequence (P35869 whole entry, looked up): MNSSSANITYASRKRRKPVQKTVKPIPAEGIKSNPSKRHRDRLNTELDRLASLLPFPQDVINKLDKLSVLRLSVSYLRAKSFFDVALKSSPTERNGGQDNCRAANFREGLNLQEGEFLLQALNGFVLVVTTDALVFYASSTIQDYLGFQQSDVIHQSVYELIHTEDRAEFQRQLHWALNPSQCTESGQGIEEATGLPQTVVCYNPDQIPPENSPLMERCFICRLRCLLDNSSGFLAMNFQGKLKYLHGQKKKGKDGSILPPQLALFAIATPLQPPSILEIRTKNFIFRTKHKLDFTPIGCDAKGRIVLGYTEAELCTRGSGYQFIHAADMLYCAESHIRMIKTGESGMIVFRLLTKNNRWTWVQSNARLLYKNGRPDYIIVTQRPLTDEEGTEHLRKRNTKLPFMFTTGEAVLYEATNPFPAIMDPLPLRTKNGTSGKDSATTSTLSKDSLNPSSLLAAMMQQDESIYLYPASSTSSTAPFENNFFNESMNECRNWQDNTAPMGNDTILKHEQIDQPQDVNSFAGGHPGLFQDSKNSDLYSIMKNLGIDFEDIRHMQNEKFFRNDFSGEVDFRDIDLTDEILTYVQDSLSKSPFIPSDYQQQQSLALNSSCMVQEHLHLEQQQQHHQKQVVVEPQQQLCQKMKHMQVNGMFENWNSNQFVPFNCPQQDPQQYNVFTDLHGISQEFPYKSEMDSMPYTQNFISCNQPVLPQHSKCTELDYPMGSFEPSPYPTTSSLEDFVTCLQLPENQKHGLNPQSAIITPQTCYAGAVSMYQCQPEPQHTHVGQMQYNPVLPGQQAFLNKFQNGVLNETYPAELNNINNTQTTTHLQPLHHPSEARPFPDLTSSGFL
# GAA850 FXN act: activators of GAA850 frataxin (FXN) promoter. hit rate 0.56% among 360,000. activation, % at 6 µM. HEK293 lucGAA850 FXN promoter luciferase reporter, 24 h; percent of 10 µM SAHA response;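 active = activation above the average of all compounds screened plus 3 SD, cutoff fixed separately per campaign, cut at about 7.5% in these data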;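 also: 0% = DMSO wells and 100% = 10 µM SAHA wells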
# ABCB6 blocker 1: human ABCB6 transporter inhibition; shares compounds with ABCB6 inh MLPCN; K562-ABCB6 porphyrin accumulation, flow cytometry, 1 h; hits give low values; ratio response (% of DMSO), % at 10 µM; 700 tested, under 10 active;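 active = repeat-averaged ratio response below 75% of DMSO, the collection mean minus 3 SD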;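 also: median porphyrin fluorescence at 575 nm with 488 nm excitation from mitochondria; lower ratio means less porphyrin signal so ABCB6 inhibition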
# Active calls of the source: *; · = no result shown. Compounds with a hit are over-represented: about 3.9% of the library has one in this group of screens.
SMILES,SR-BI uptake up,ABCB6 inh MLPCN,HIF act,SR-BI HDL uptake,AHR act,GAA850 FXN act,ABCB6 blocker 1
Cc1cc(/C=N/NC(=O)COc2cccc3cccnc23)c(C)n1-c1ccc(O)cc1,9,97,0,-9,20,1,·
Cc1nn(-c2cccc(C(F)(F)F)c2)c(Cl)c1/C=N/Nc1cccc(C(=O)O)c1,23,93,1,-23,3,4,·
CCn1c(SCC#N)nc2c(c1=O)C1(CCCC1)Cc1ccccc1-2,-9,71*,0,9,-2,2,101
CCOC(=O)c1ccc(S(=O)(=O)N2CCC(C(=O)OCC)CC2)cc1,11,60*,0,-11,-3,2,103
C=CCc1ccccc1OCCn1ccnc1,-6,96,-23,6,12,0,·
O=C(Nc1cccc(F)c1)/C(=C\c1cccnc1)NC(=O)c1cccs1,0,100,0,0,9,1,·
O=C(c1ccc(COc2ccccc2Br)o1)N1N=C(C(F)F)CC1(O)C(F)F (centres undefined),-17,96,0,17,8,-1,101
COc1ccc(OC)c(S(=O)(=O)NC(=O)C2(C)CCN2C(=O)Cc2ccccc2Cl)c1 (centres undefined),·,97,·,·,·,-1,98
O=C(CN1C(=O)c2cccc3cccc1c23)N1CCN(c2ccc(F)cc2)CC1,-19,60*,-2,19,4,1,104
COc1cccc(NC(=O)c2sc3nc4n(c(=O)c3c2C)CCC4)c1,-16,24*,3,16,0,4,102
NC(=O)C(c1ccc(Cl)cc1)c1ccc(Sc2ccccc2)nn1 (centres undefined),15,73*,0,-15,-3,0,97
CCOC(=O)c1cc2c(=O)n3ccccc3nc2n(CC(C)C)c1=NC(=O)c1ccco1,-15,95,0,15,4,2,·
CCOC(=O)C1CCN(S(=O)(=O)c2ccc(OCC)cc2)CC1,-7,99,0,7,-1,1,101
O=C(Nc1ccc2c(c1)OCCO2)C(=O)c1c[nH]c2ccccc12,-64,98,0,64,3,-6,·
CCn1c(SCC(=O)c2ccccc2)nnc1-c1cc2cc(Br)ccc2o1,-42,103,1,42,12,3,·
Cc1cc(C)cc(CC(=O)N2CCC2(C)C(=O)NS(=O)(=O)c2ccc(C#N)cc2)c1 (centres undefined),·,93,·,·,·,-1,103
CCCCn1ccnc1C(=O)c1cccc(S(=O)(=O)N2CC(C)CC(C)C2)c1 (centres undefined),16,74*,0,-16,1,0,97
CC1CCCN(C(=O)c2ccc3c(c2)OCO3)C1 (centres undefined),12,104,0,-12,-1,3,·
CCc1ccccc1NC(=O)c1cnc2n(c1=O)CCS2,·,97,0,·,12,-1,·
CN=c1scc(-c2ccc([N+](=O)[O-])cc2)n1/N=C/c1ccco1,-20,102,0,20,-13,-1,·
Cc1cc(C)cc(CC(=O)N2CCC2(C)C(=O)NS(=O)(=O)c2cccc(OC(F)F)c2)c1 (centres undefined),·,95,·,·,·,0,99
O=C(NCc1ccc(F)cc1Cl)C1CCN(S(=O)(=O)N2CCCCC2)CC1,-58,96,0,58,1,3,·
O=C1CCN(S(=O)(=O)c2ccccc2)CCN1CCOCc1ccccc1,-7,109,0,-9,1,0,·
N#Cc1cccnc1N1CCN(C(=O)c2ccccc2)CC1,-3,95,0,3,·,3,·
Cc1cccc(C(C)C)c1NC(=O)COC(=O)CCC(=O)N(CC(C)C)c1c(N)n(CC(C)C)c(=O)[nH]c1=O,·,97,·,·,·,1,99
SMILES,SR-BI uptake up,ABCB6 inh MLPCN,HIF act,SR-BI HDL uptake,AHR act,GAA850 FXN act,ABCB6 blocker 1
O=C1OC2(CCCCC2)OC(=O)C1=CNc1nccs1,14,93,0,-14,0,-3,·
CCOc1ccc(C(=O)NCC(C)C)cc1,8,74*,1,-8,5,3,100
CCOc1cc(CNc2ncnc3nc[nH]c23)ccc1OC,14,73*,0,-14,6,0,100
Cc1ccc(Nc2nc(NCc3ccccc3)nc3ccsc23)c(C)c1,·,103,·,·,·,-2,·
Cc1ccc(NC(=O)Nc2ccon2)cc1,-1,10*,1,1,·,2,99
Cc1ccc(S(=O)(=O)N2CCN(Cc3ccccc3)CC2)cc1,2,8.0*,-1,-2,1,-1,92
CCOC(=O)N1CCC(NC(=O)c2ccc3c(c2)sc2nc(-c4ccc(OC)cc4)cn23)CC1,·,·,0,·,-1,·,·
O=c1[nH]c(=O)c2ncc(-c3ccc(Cl)cc3)nc2[nH]1,·,·,0,·,2,·,·
Cc1ccc(F)c(S(=O)(=O)NC(=O)C2(C)CCN2C(=O)C2(c3ccc(Cl)cc3)CC2)c1 (centres undefined),·,975,·,·,·,1,99
CC(CN1CCCC1)OC(=O)COc1ccccc1 (centres undefined),1,72*,0,-1,0,1,99
Cc1cc(C)c(S(=O)(=O)N2CCC(C(=O)NCc3ccncc3)CC2)c(C)c1,-37,98,0,37,-3,2,·
COc1cccc(N2CCN(C(=O)CCCCCn3c(=S)[nH]c4cc5c(cc4c3=O)OCO5)CC2)c1,-53,98,-2,53,2,0,·
Cn1c(=O)c2c(ncn2CC(=O)NC(C)(C)C)n(C)c1=O,10,74*,0,-10,3,0,99
Cc1ccc(N=C2NC(=O)/C(=C/c3cccnc3)S2)c(C)c1,17,100,0,-17,13,1,·
CCC(C)c1c(O)nc(SCC(=O)N2CCCCC2)[nH]c1=O (centres undefined),7,52*,-1,-7,3,0,99
Cc1cc(=O)oc2c3c(cc(OCC(=O)NCCC(=O)O)c12)OC(C)(C)CC3,19,97,1,-19,·,1,·
O=C(CC(c1ccc(F)cc1)c1ccco1)N1CCOCC1 (centres undefined),30,72*,0,-30,3,2,101
O=C(Nc1ccc([N+](=O)[O-])cc1)c1ccc(S(=O)(=O)N2CCCC2)cc1,·,73*,0,·,-1,-1,100
OC(COc1ccc(Br)cc1)Cn1ccnc1 (centres undefined),8,74*,1,-8,20,2,99

# Screens: PubChem BioAssay, several laboratories
